In brackets after ≈: the same amount, converted by molar mass. Activity calls are given as the source filed them. The calls are words filed in the database; no cut-off is given here.
What was measured:
[1] = Aqueous solubility at pH 4; assay type: physicochemical
How it was run: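 Kinetic solubility at pH 4.0, reported as a range from low to high solubility; values of 1000 µM or higher are reported as >1000 µM.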

Aurora kinase B = Aurora kinase B (Homo sapiens, UniProt Q96GD4); experiment: Inhibition of Aurora B after 60 mins
Aurora kinase B, sequence (Q96GD4 whole entry): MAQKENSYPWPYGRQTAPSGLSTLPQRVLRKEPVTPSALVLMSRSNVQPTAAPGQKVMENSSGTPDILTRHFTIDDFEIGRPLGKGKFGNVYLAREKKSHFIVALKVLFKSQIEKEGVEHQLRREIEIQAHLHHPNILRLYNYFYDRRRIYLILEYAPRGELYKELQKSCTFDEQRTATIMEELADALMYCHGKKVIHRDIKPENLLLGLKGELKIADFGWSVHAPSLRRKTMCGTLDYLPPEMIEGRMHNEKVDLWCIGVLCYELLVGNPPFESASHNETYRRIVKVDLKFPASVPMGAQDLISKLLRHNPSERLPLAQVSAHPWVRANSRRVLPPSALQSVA

HCT-116 [2] = experiment: Antiproliferative activity against human HCT116 cells by BrdU incorporation assay; assay type: functional, cell-based
How it was run: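 HCT116 proliferation measured as BrdU incorporation; EC50 reported.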

Aurora kinase A = biological target: T1, Aurora kinase A (Homo sapiens, UniProt O14965); experiment: Inhibition of Aurora A after 60 mins
T1 sequence (O14965 whole entry): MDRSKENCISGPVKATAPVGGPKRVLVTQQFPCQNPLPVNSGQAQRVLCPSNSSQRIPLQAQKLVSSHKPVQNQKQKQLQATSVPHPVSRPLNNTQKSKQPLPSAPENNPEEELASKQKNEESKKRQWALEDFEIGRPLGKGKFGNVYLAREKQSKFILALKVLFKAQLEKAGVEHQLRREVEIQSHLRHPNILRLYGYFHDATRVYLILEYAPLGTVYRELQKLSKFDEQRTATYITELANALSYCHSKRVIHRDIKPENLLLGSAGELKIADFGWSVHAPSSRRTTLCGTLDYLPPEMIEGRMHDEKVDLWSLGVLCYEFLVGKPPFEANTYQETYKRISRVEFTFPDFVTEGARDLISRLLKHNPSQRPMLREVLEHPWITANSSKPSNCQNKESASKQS

HCT-116 [3] = experiment: Cell cycle arrest in human HCT116 cells assessed as accumulation of 4N DNA by FACS analysis; assay type: functional, cell-based
How it was run: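 HCT116 cells exposed to 16, 63, 250 and 1000 nM of compound, then cell-cycle profile read by FACS. EC50 is reported as the concentration range at which ≥50% of cells have 4 N or higher DNA content.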

[4] = Clearance in mouse at 5 mg/kg, iv; assay type: ADME, organism-based; set-up: dose 5 mg/kg, route intravenous; conditions: in vivo
[5] = Half life in mouse at 5 mg/kg, iv; assay type: ADME, organism-based; set-up: dose 5 mg/kg, route intravenous; conditions: in vivo
HCT-116 [6] = experiment: Cell cycle arrest in human HCT116 cells assessed as accumulation of cells at G2 phase; assay type: functional, cell-based

solubility [1]	IC50 (Aurora kinase B)	EC50 (HCT-116 [2])	IC50 (Aurora kinase A)	EC50 (HCT-116 [3])	clearance [4]	half-life [5]	Structure (SMILES)	Activity (HCT-116 [6])
> 1000 µM	280 nM						Cn1c(Nc2ccc(CCNc3ncnc4ccsc34)cc2)nc2ccccc21	
> 1000 µM	10 nM	41 nM	28 nM				c1ccc2[nH]c(Nc3ccc(CCNc4ncnc5ccsc45)cc3)nc2c1	
	580 nM	8500 nM					c1cc(CNc2ncnc3ccsc23)cc(Nc2nc3ccccc3[nH]2)c1	
> 1000 µM	140 nM						c1cc2nc(Nc3ccc(CCNc4ncnc5ccsc45)cc3)[nH]c2cn1	
400 µM (≈ 157 µg/mL)	420 nM		1400 nM				c1ccc2[nH]c(Nc3ncc(CCNc4ncnc5ccsc45)s3)nc2c1	
200 µM (≈ 77.5 µg/mL)	120 nM	400 nM					c1ccc2oc(Nc3ccc(CCNc4ncnc5ccsc45)cc3)nc2c1	
100 µM (≈ 40.4 µg/mL)	2500 nM						c1ccc2sc(Nc3ccc(CCNc4ncnc5ccsc45)cc3)nc2c1	
> 1000 µM	5600 nM						Cc1nc(Nc2ccc(CCNc3ncnc4ccsc34)cc2)[nH]c1C	
	> 10000 nM						c1ccc2[nH]c(Nc3ccc(CNc4ncnc5ccsc45)cc3)nc2c1	
400 µM (≈ 182 µg/mL)	63 nM	161 nM		63 nM			FC(F)(F)c1ccc2nc(Nc3ccc(CCNc4ncnc5ccsc45)nc3)[nH]c2c1	
100 µM (≈ 42.2 µg/mL)	10 nM	17 nM	20 nM	16 nM			Clc1cnc2nc(Nc3ccc(CCNc4ncnc5ccsc45)cc3)[nH]c2c1	
100 µM (≈ 39.7 µg/mL)				16 nM			O=C(Nc1ccccc1)Nc1ncc(CCNc2ncnc3ccsc23)s1	
750 µM (≈ 354 µg/mL)	21 nM	80 nM	64 nM	63 nM			Fc1cc(CCNc2ncnc3ccsc23)ccc1Nc1nc2cc(C(F)(F)F)ccc2[nH]1	
	1400 nM						FC(F)(F)c1cccc(Nc2nc3ccc(CCNc4ncnc5ccsc45)cc3[nH]2)c1	
> 1000 µM	600 nM						FC(F)(F)c1ccc2[nH]c(Nc3ccc(CCNc4ncnc5ccsc45)cn3)nc2c1	
100 µM (≈ 46.1 µg/mL)	620 nM	1900 nM	490 nM				FC(F)(F)c1ccc2nc(Nc3ncc(CCNc4ncnc5ccsc45)s3)[nH]c2c1	
> 1000 µM	> 10000 nM						c1ccc(-c2c[nH]c(Nc3ccc(CCNc4ncnc5ccsc45)cc3)n2)cc1	
750 µM (≈ 341 µg/mL)	6 nM	5 nM	40 nM	16 nM	85 mL/min/kg	0.61 h	FC(F)(F)c1ccc2[nH]c(Nc3ccc(CCNc4ncnc5ccsc45)cc3)nc2c1	Active
> 1000 µM	8 nM	9 nM	28 nM	16 nM	39 mL/min/kg	0.45 h	Clc1ccc2[nH]c(Nc3ccc(CCNc4ncnc5ccsc45)cc3)nc2c1	Active
50 µM				< 16 nM	48 mL/min/kg	1.4 h	CS(=O)(=O)O.O=C(Nc1cccc(Cl)c1)Nc1ncc(CCNc2ncnc3ccsc23)s1 [SNS-314 MESYLATE]	
50 µM (≈ 23.2 µg/mL)				< 16 nM			O=C(Nc1cccc(C(F)(F)F)c1)Nc1ncc(CCNc2ncnc3ccsc23)s1	
> 1000 µM	83 nM	270 nM					c1cnc2nc(Nc3ccc(CCNc4ncnc5ccsc45)cc3)[nH]c2c1	
100 µM (≈ 45.5 µg/mL)	5 nM	< 1 nM	17 nM	< 16 nM		1.5 h	FC(F)(F)c1cnc2nc(Nc3ccc(CCNc4ncnc5ccsc45)cc3)[nH]c2c1	
	1400 nM						c1cc(CCNc2ncnc3ccsc23)cc(Nc2nc3ccccc3[nH]2)c1	

From ChEMBL document CHEMBL1154201, “2-Aminobenzimidazoles as potent Aurora kinase inhibitors” (Bioorg Med Chem Lett, 2009)
